“And” between values parts separate entries of the source, which are not always exact repeats. Equal values may be shown once.
Columns and labels:
[1] = Partition coefficient (logP); format: physicochemical; details: octanol/water
Summary of the method: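 Shake-flask octanol/aqueous buffer pH 7.4 partition; compound stock 4 × 10^-3 M in 1,4-dioxane; phases shaken 1 h at 25.0 ± 0.1 °C, centrifuged 15 min; both layers read by UV at λmax 320–354 nm; three replicates. P taken as quotient of buffer and octanol concentrations. Some values instead calculated from unsubstituted parent log P plus hydrophobic fragmental constants (log PX = log PH + πX).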

[2] = tested on: Leishmania amazonensis; test: Tested for growth inhibitory activity against Leishmania amazonensis promastigotes; format: functional, organism-based
Summary of the method: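 L. amazonensis promastigotes (MHOM/BR/77/LTB0016), grown at 25 °C in LIT medium with 10% heat-inactivated FCS, harvested late log phase, adjusted to 4×10^6/mL. Drugs in DMSO (≤1.6% v/v) at 160 to 5 μg/mL; 24 h incubation; parasites counted in Neubauer chamber; inhibition versus DMSO and untreated controls; IC50 by linear regression of inhibition against log concentration.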

[3] = pKa was determined; format: physicochemical

SMILES	logP [1]	pKa [3]	IC50 [2]
CCOC(=O)c1cnc2c(c(-c3ccccc3)nn2-c2ccccc2)c1Nc1ccc(O)cc1	3.09	–	0.34 µg/mL and 750 nM
CCOC(=O)c1cnc2c(c(C)nn2-c2ccccc2)c1Nc1ccc(O)c(CN(CC)CC)c1	2.05	–	0.18 µg/mL and 390 nM
CCOC(=O)c1cnc2c(c(C)nn2C)c1Nc1ccc(O)cc1	1.14	9.98	1.37 µg/mL and 4.2 µM
CCOC(=O)c1cnc2c(c(C)nn2C)c1Nc1ccc(C)cc1	1.52	8.61	10.6 µg/mL and 32.6 µM
CCOC(=O)c1cnc2c(c(C)nn2C)c1Nc1ccc(OC)cc1	0.94	8.07	10.9 µg/mL and 32 µM
CCOC(=O)c1cnc2c(c(C)nn2C)c1Nc1ccc(Br)cc1	1.82	8.39	4.57 µg/mL and 11.7 µM
CCOC(=O)c1cnc2c(c(C)nn2-c2ccccc2)c1Nc1ccc(O)cc1	1.69	–	0.21 µg/mL and 550 nM
CCOC(=O)c1cnc2c(c(C)nn2C)c1Nc1ccc(Cl)cc1	1.32	7.98	1.34 µg/mL and 3.89 µM
CCOC(=O)c1cnc2c(c(C)nn2C)c1Nc1ccc(F)cc1	0.7	8.14	12.8 µg/mL and 39 µM
CCN(CC)Cc1cc(Nc2ccnc3cc(Cl)ccc23)ccc1O.Cl	–	–	0.34 µg/mL and 950 nM
N=C(N)c1ccc(OCCCCCOc2ccc(C(=N)N)cc2)cc1.O=S(=O)(O)CCO	–	–	0.27 µg/mL and 460 nM
CCOC(=O)c1cnc2c(c(-c3ccccc3)nn2-c2ccccc2)c1Nc1ccc(O)c(CN(CC)CC)c1	3.45	–	0.06 µg/mL and 120 nM

The next lines start with results.

logP [1]	pKa [3]	SMILES	IC50 [2]
2.27	7.06	CCOC(=O)c1cnc2c(c(C)nn2C)c1Nc1cccc(C)c1	4.82 µg/mL and 14.9 µM
0.94	7.64	CCOC(=O)c1cnc2c(c(C)nn2C)c1Nc1cccc(OC)c1	7.45 µg/mL and 21.9 µM
0.68	8.8	CCOC(=O)c1cnc2c(c(C)nn2C)c1Nc1ccc([N+](=O)[O-])cc1	114 µg/mL and 321 µM
0.68	8.38	CCOC(=O)c1cnc2c(c(C)nn2C)c1Nc1cccc([N+](=O)[O-])c1	6.11 µg/mL and 17.2 µM
0.96	8.23	CCOC(=O)c1cnc2c(c(C)nn2C)c1Nc1ccccc1	30.7 µg/mL and 98.9 µM
1.67	9.05	CCOC(=O)c1cnc2c(c(C)nn2C)c1Nc1cccc(Cl)c1	4.79 µg/mL and 13.9 µM

From ChEMBL document CHEMBL1137223, “Antileishmanial pyrazolopyridine derivatives: synthesis and structure-activity relationship analysis” (J Med Chem, 2004)
